pIC50: −log10 of the molar value.
What was measured:
[1] = biological target: Human immunodeficiency virus type 1 reverse transcriptase (Human immunodeficiency virus 1, UniProt Q72547); experiment: Inhibition of wild type HIV1 reverse transcriptase by SPA heteropolymeric assay
Summary of the method: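 Recombinant RT, heteropolymeric assay of RNA-dependent DNA polymerase activity with biotinylated primer oligonucleotide and tritiated dNTP substrate; new DNA quantified by capturing biotinylated primer on streptavidin-coated SPA beads; IC50 reported.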

[2] = biological target: Human immunodeficiency virus type 1 reverse transcriptase (Human immunodeficiency virus 1, UniProt Q72547, K103N/Y181C); experiment: Inhibition of HIV1 reverse transcriptase K103N/Y181C double mutant by SPA heteropolymeric assay
Summary of the method: (§1)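 Recombinant mutant RT, heteropolymeric assay of RNA-dependent DNA polymerase activity. Uses a biotinylated primer oligonucleotide and tritiated dNTP substrate. Newly synthesized DNA is captured via the biotinylated primer on streptavidin-coated scintillation proximity beads and counted. Reported as IC50.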

[3] = biological target: Human immunodeficiency virus type 1 reverse transcriptase (Human immunodeficiency virus 1, UniProt Q72547, Y188L); experiment: Inhibition of HIV1 reverse transcriptase Y188L mutant by SPA heteropolymeric assay; summary of the method: as §1
[4] = tested on: Human immunodeficiency virus 1; experiment: Antiviral activity against HIV1 expressing reverse transcriptase Y188L mutant infected in human MT4 cells assessed as reduction in virus-induced cytopathic effect; assay type: functional, organism-based; conditions: Human immunodeficiency virus 1, MT4
Summary of the method: (§2)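 Compound incubated with HIV-1-infected MT4 cells in medium containing 10% fetal bovine serum. Read-out was reduction of viral cytopathic effect on the cells, reported as EC50.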

[5] = tested on: Human immunodeficiency virus 1; experiment: Antiviral activity against HIV1 expressing reverse transcriptase K103N/Y181C double mutant infected in human MT4 cells assessed as reduction in virus-induced cytopathic effect; assay type: functional, organism-based; conditions: Human immunodeficiency virus 1, MT4; summary of the method: as §2
[6] = tested on: Human immunodeficiency virus 1; experiment: Antiviral activity against HIV1 infected in human MT4 cells assessed as reduction in virus-induced cytopathic effect; assay type: functional, organism-based; conditions: Human immunodeficiency virus 1, MT4
[7] = tested on: Human immunodeficiency virus 1; experiment: Antiviral activity against wild type HIV1 infected in human MT4 cells assessed as reduction in virus-induced cytopathic effect in presence of 10 % fetal bovine serum; assay type: functional, organism-based; conditions: Human immunodeficiency virus 1, MT4
[8] = tested on: Human immunodeficiency virus 1; experiment: Antiviral activity against HIV1 expressing reverse transcriptase V106A mutant infected in human MT4 cells assessed as reduction in virus-induced cytopathic effect; assay type: functional, organism-based; conditions: Human immunodeficiency virus 1, MT4; summary of the method: as §2
[9] = tested on: Human immunodeficiency virus 1; experiment: Antiviral activity against HIV1 expressing reverse transcriptase K103N/L100I double mutant infected in human MT4 cells assessed as reduction in virus-induced cytopathic effect; assay type: functional, organism-based; conditions: Human immunodeficiency virus 1, MT4; summary of the method: as §2
[10] = tested on: Human immunodeficiency virus 1; experiment: Antiviral activity against HIV1 expressing reverse transcriptase G190A mutant infected in human MT4 cells assessed as reduction in virus-induced cytopathic effect; assay type: functional, organism-based; conditions: Human immunodeficiency virus 1, MT4; summary of the method: as §2
[11] = tested on: Human immunodeficiency virus 1; experiment: Antiviral activity against wild type HIV1 infected in human MT4 cells assessed as reduction in virus-induced cytopathic effect in presence of 40 % human serum; assay type: functional, organism-based; conditions: Human immunodeficiency virus 1, MT4

Structure (SMILES) | pIC50 [1] | pIC50 [2] | pIC50 [3] | pIC50 [4] | pIC50 [5] | pIC50 [6] | pIC50 [7] | pIC50 [8] | pIC50 [9] | pIC50 [10] | pIC50 [11]
Cc1cc(C#N)cc(C)c1Oc1nc(NC2CCN(Cc3ccc(C#N)cc3)CC2)ncc1Br | 7.68 | 7.74 | 7.39 | – | – | – | – | – | – | – | –
Cc1cc(C#N)cc(C)c1Oc1ccnc(NC2CCN(Cc3ccc(S(C)(=O)=O)cc3)CC2)n1 | 7.47 | 7.30 | 7.14 | 7.77 | 7.69 | – | – | – | – | – | –
Cc1cc(C#N)cc(C)c1Oc1nc(NC2CCN(Cc3ccc(C(N)=O)cc3Cl)CC2)ncc1Br | 6.88 | 7.16 | 6.28 | 7.52 | 7.28 | 7.38 | – | – | – | – | –
Cc1cc(C#N)cc(C)c1Oc1nc(NC2CCN(Cc3ccc(S(C)(=O)=O)cc3Cl)CC2)ncc1Br | 7.35 | 7.55 | 6.67 | 8.55 | 8.14 | 8.21 | 8.21 | 8.70 | 8.23 | 8.74 | 7.31
Cc1cc(C#N)cc(C)c1Oc1ccnc(NC2CCN(Cc3ccc(S(N)(=O)=O)cc3Cl)CC2)n1 | 7.08 | 7.60 | 6.98 | 8.85 | 7.67 | 8.36 | – | – | – | – | –
Cc1cc(C#N)cc(C)c1Oc1nc(NC2CCN(Cc3ccc(Cl)cc3)CC2)ncc1Br | 6.82 | 6.89 | 6.10 | – | – | – | – | – | – | – | –
Cc1cc(C#N)cc(C)c1Oc1nc(NC2CCN(Cc3ccccc3)CC2)ncc1Br | 7.72 | 7.82 | 7.15 | 8.04 | < 7.00 | 8.19 | – | – | – | – | –
Cc1cc(C#N)cc(C)c1Oc1nc(NC2CCN(Cc3ccccc3C#N)CC2)ncc1Br | 7.54 | 7.21 | 7.37 | – | – | – | – | – | – | – | –
Cc1cc(C#N)cc(C)c1Oc1nc(NC2CCN(Cc3ccc(S(C)(=O)=O)cc3)CC2)ncc1Br | 7.55 | 7.85 | 7.55 | > 8.92 | 7.45 | 8.28 | – | – | – | – | –
Cc1cc(C#N)cc(C)c1Oc1ccnc(NC2CCN(Cc3ccc(S(C)(=O)=O)cc3Cl)CC2)n1 | 7.66 | 7.52 | 6.58 | 7.33 | 7.17 | 7.61 | – | – | – | – | –
Cc1cc(C#N)cc(C)c1Oc1nc(NC2CCN(Cc3cccc(C#N)c3)CC2)ncc1Br | 7.64 | 7.57 | 7.43 | – | – | – | – | – | – | – | –
Cc1cc(C#N)cc(C)c1Oc1nc(NC2CCN(c3ccccc3)C2)ncc1Br (centres undefined) | 7.17 | < 6.00 | 6.14 | – | – | – | – | – | – | – | –
Cc1cc(C#N)cc(C)c1Oc1ccnc(NC2CCN(Cc3ccccc3)CC2)n1 | 7.06 | 6.67 | 6.43 | 7.36 | < 7.00 | 8.48 | – | – | – | – | –
Cc1cc(C#N)cc(C)c1Oc1ccnc(NCCC(=O)Nc2ccc(S(N)(=O)=O)cc2Cl)n1 | 6.05 | < 6.00 | < 5.00 | – | – | – | – | – | – | – | –
Cc1cc(C#N)cc(C)c1Oc1nc(NC2CCN(Cc3ccc(S(N)(=O)=O)cc3Cl)CC2)ncc1Br | 7.05 | 7.68 | 6.68 | 8.49 | 7.72 | 8.00 | 8.00 | 8.64 | 8.04 | 8.22 | 7.21
Cc1cc(C#N)cc(C)c1Oc1nc(NC2CCN(Cc3ccc(C#N)cc3Cl)CC2)ncc1Br | 6.84 | 6.80 | – | 7.94 | 7.17 | 7.75 | – | – | – | – | –
Cc1cc(C#N)cc(C)c1Oc1nc(NC2CCN(Cc3cccc(Cl)c3)CC2)ncc1Br | 6.62 | 6.64 | – | – | – | – | – | – | – | – | –
Cc1cc(C#N)cc(C)c1Oc1nc(NC2CCN(c3ccccc3)CC2)ncc1Br | 6.72 | 6.95 | 6.48 | – | – | – | – | – | – | – | –
Cc1cc(C#N)cc(C)c1Oc1nc(NC2CCN(Cc3ccc(C(=O)O)cc3Cl)CC2)ncc1Br | 7.49 | 7.55 | 7.07 | – | 7.13 | 8.41 | – | – | – | – | –
O=C1Nc2ccc(Cl)cc2[C@@](C#CC2CC2)(C(F)(F)F)O1 [EFAVIRENZ] | – | – | – | < 6.00 | – | – | – | 8.24 | < 6.30 | 8.22 | –
Cc1cc(C#N)cc(C)c1Oc1nc(Nc2ccc(C#N)cc2)nc(N)c1Br [ETRAVIRINE] | – | – | – | 8.51 | – | – | – | – | 8.02 | 8.96 | 7.59
